Assay results: ChEMBL document CHEMBL4673308, “Synthesis and evaluation of new dinitrobenzamide mustards in human prostate cancer” (Bioorg Med Chem Lett, 2021)

What was measured:
[1] = system: DU-145; experiment: Cytotoxicity against human DU145 cells assessed as reduction in cell viability incubated for 2 hrs under normoxic condition followed by washed with fresh media incubated for 3 days by alamar blue assay; type: functional, cell-based
In short: (§1)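 Cells exposed to the mustards across a concentration range for 2 h under hypoxia (N2) or normoxia (air), then washed and incubated 3 days under normoxia. Viability was read with alamarBlue, and IC50 is reported as mean ± SEM.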

[2] = system: PC-3; experiment: Cytotoxicity against human PC-3 cells assessed as reduction in cell viability incubated for 2 hrs under normoxic condition followed by washed with fresh media incubated for 3 days by alamar blue assay; type: functional, cell-based; in short: as §1
[3] = system: PC-3; experiment: Cytotoxicity against human PC-3 cells assessed as reduction in cell viability incubated for 2 hrs under hypoxic condition followed by washed with fresh media incubated for 3 days by alamar blue assay; type: functional, cell-based; in short: as §1
[4] = system: DU-145; experiment: Cytotoxicity against human DU145 cells assessed as reduction in cell viability incubated for 2 hrs under hypoxic condition followed washed with fresh media incubated for 3 days by alamar blue assay; type: functional, cell-based; in short: as §1
[5] = Selectivity index, ratio of IC50 for human PC-3 cells under normoxic condition to IC50 human PC-3 cells under hypoxia condition incubated for 2 hrs followed by washed with fresh media incubated for 3 days by alamar blue assay; type: functional
In short: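 PC-3 hypoxia selectivity is the IC50 in air divided by the IC50 under N2. Both come from the 2 h exposure, wash, 3-day normoxic incubation and alamarBlue viability readout.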

[6] = system: PC-3; experiment: Cytotoxicity against human PC-3 cells assessed as reduction in cell viability preincubated for 4 hrs in hypoxia and further incubated for 5 days in fresh medium by SRB assay; type: functional, cell-based
[7] = Lipophilicity, logD of compound at pH 7.4 by microscale shake flask method; type: physicochemical; details: buffer
In short: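 Distribution coefficient measured at pH 7.4 and reported as mean ± SEM from two or more independent experiments, each in triplicate.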

SMILES	IC50 [1]	IC50 [2]	IC50 [3]	IC50 [4]	Ratio IC50 [5]	IC50 [6]	logD [7]
CS(=O)(=O)OCCN(CCBr)c1c(C(=O)NCCO)cc([N+](=O)[O-])cc1[N+](=O)[O-]	210 µM	320 µM	48 µM	78 µM	6.7	7.3 µM	0.8
CS(=O)(=O)OCCN(CCBr)c1c(C(=O)NCCC(=O)O)cc([N+](=O)[O-])cc1[N+](=O)[O-]	326 µM	417 µM	41 µM	56 µM	10		-0.71
Cc1ccc(S(=O)(=O)OCCN(CCBr)c2c(C(=O)NCCC(=O)O)cc([N+](=O)[O-])cc2[N+](=O)[O-])cc1	363 µM	460 µM	42 µM	54 µM	11		1.03
O=C(NCCO)c1cc([N+](=O)[O-])cc([N+](=O)[O-])c1N(CCBr)CCBr	177 µM	193 µM	26 µM	80 µM	7.4		1.7
Cc1ccc(S(=O)(=O)OCCN(CCBr)c2c(C(=O)NCCO)cc([N+](=O)[O-])cc2[N+](=O)[O-])cc1	108 µM	146 µM	37 µM	28 µM	3.9		0.95
O=C(NCCO)c1cc([N+](=O)[O-])cc([N+](=O)[O-])c1N(CCBr)CCOS(=O)(=O)C(F)(F)F	470 µM	245 µM	42 µM	51 µM	5.8		0.33
O=C(O)CCNC(=O)c1cc([N+](=O)[O-])cc([N+](=O)[O-])c1N(CCBr)CCOS(=O)(=O)C(F)(F)F	480 µM	350 µM	90 µM	68 µM	3.9		0.15
O=C(O)CCNC(=O)c1cc([N+](=O)[O-])cc([N+](=O)[O-])c1N(CCBr)CCBr	413 µM	490 µM	75 µM	47 µM	6.5		0.42
